Laboratory results published in publication PMC4351919 (Journal of biological inorganic chemistry : JBIC : a …, 2014).

Key:
[1] = Determination of aqueous solubility; format: physicochemical; conditions: Milli-Q water, room temperature
In short: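 Modified OECD method. Saturated solutions made in Milli-Q water at room temperature with repeated ultrasonication. Undissolved material removed through a 0.45 μm filter. Filtrate diluted in 1 % HNO3, and platinum quantified by ICP-MS (RF 1500 W, 194Pt/195Pt monitored, Re internal isotope, 10 replicates) to calculate solubility.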

[2] = Lipophilicity as chromatographic retention factor log kw; format: physicochemical; conditions: RP-HPLC, extrapolated to 0 % MeOH
In short: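 RP-HPLC on a C18 column (4.6 × 250 mm, 5 μm) at 25 °C, 1 ml/min, isocratic 0.1 % TFA(aq)/MeOH, UV 210 nm, with uracil for dead time t0. Each compound run in triplicate at ≥3 MeOH compositions; k = (tR − t0)/t0. log kw obtained by linear extrapolation of log k versus %MeOH to 0 % MeOH.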

[3] = Lipophilicity as n-octanol/water partition coefficient; format: physicochemical; conditions: shake flask
In short: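 Modified OECD shake-flask method. Compound dissolved in water pre-saturated with 1-octanol, and aqueous Pt measured by ICP-MS after dilution in 1 % HNO3. Solution then mixed 1:1 with water-saturated 1-octanol and shaken 1 h. After phase separation, aqueous Pt re-measured; octanol content taken as the loss from the stock to give log Po/w.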

[4] = system: murine leukemia model L1210; assay: Cytotoxicity assay; format: cell-based; conditions: read-out: IC50 mean ± SD, L1210; MTT assay, 72 h exposure
In short: (§1)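 Cells (L1210 in RPMI 1640; CT-26 in DMEM/F12; both with 10 % FCS, 37 °C, 5 % CO2) seeded at 2 × 10^3/well and allowed 24 h recovery. 10 mM DMSO stocks serially diluted in medium; final DMSO ≤0.5 %. After 72 h exposure, viability read by MTT (EZ4U). IC50 reported as mean ± SD of at least three independent experiments.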

[5] = system: murine colon cancer cell model CT-26; assay: Cytotoxicity assay; format: cell-based; conditions: MTT assay, 72 h exposure; for IC50: read-out: IC50 mean ± SD, CT-26
In short: as §1

[6] = Tissue distribution of platinum after single dose oral administration; format: in vivo, Balb/c mice; conditions: 2 h after single oral dose 40 mg/kg, mice
[7] = format: in vivo, Balb/c mice; conditions: CT-26-bearing mice
CH1 = conditions: read-out: IC50 (CH1); MTT assay, 96 h exposure; cited from earlier work
SW480 = conditions: read-out: IC50 (SW480); MTT assay, 96 h exposure; cited from earlier work
A549 = conditions: read-out: IC50 (A549); MTT assay, 96 h exposure; cited from earlier work
[8] = SEC-ICP-MS study in mice serum after single dose oral administration; format: in vivo; conditions: serum 2 h after single oral dose
In short: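 Balb/c mice dosed orally once at 40 mg/kg (water, 1 % DMSO). Under anesthesia at 2 h, blood taken by heart puncture; serum isolated (3000 rpm, 10 min, twice), stored at −20 °C, then diluted in PBS. SEC on Superdex 200 (10–600 kDa), 100 mmol/l ammonium acetate pH 7.4, 0.7 ml/min, with online ICP-MS Pt trace. References: compounds in PBS, fresh or after 1 and 24 h at 37 °C.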

CT-26 cells = assay: Anticancer activity against CT-26 cells in vivo; parameters: species or system Balb/c mice; conditions: CT-26-bearing mice, i.p. days 4, 7, 11, 14; 8.5 mg/kg for 1, 10 mg/kg for 2
In short: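 CT-26 cells (5 × 10^5) injected s.c. into right flank of female Balb/c mice. Test compound given i.p. as freshly prepared aqueous solution on days 4, 7, 11 and 14. Daily distress checks. Tumor size measured regularly by caliper; volume = length × width²/2. Mice sacrificed at day 15, 24 h after last dose.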

[9] = 15 min after oral application, clinical trials; cited from earlier work
[10] = cited from earlier work

| Structure (SMILES) | Aqueous solubility [1] [µg/mL] | Lipophilicity (log kw) [2] | Lipophilicity (log Po/w) [3] | IC50 [4] [nM] | IC50 [5] [nM] | Percentage of platinum amount found in serum relative to the administered platinum dose [6] | Platinum level in serum [6] | IC50 (CH1) [nM] | IC50 (SW480) [nM] | IC50 (A549) [nM] | further results |
| --- | --- | --- | --- | --- | --- | --- | --- | --- | --- | --- | --- |
| CC[NH][Pt]([Cl])([Cl])([NH]CC)([O]C(=O)CCC(=O)OCC)[O]C(=O)CCC(=O)OCC [Compound 1, (OC-6-33)-dichloridobis((4-ethoxy)-4-oxobutanoato)bis(ethylamine)platinum(IV)] | 1940 ± 20 | 2.87 ± 0.01 | 0.72 ± 0.03 | 1500 ± 400 | 5700 ± 200 | ~ 16 % Pt | ~ 2 μg/ml | 61 ± 15 | 300 ± 50 | 1000 ± 400 | Platinum level in blood pellet [6]: ~ 1 μg/g; Platinum level in kidneys [6]: ~ 4 μg/g; Platinum level in liver [6]: ~ 9 μg/g; Platinum level in lungs [6]: ~ 1 μg/g; Increase of platinum level in tumor at the higher oral dose ([7]; 51.7 vs 34.1 mg/kg p.o., multiple dose): up to 30% |
| [NH2][Pt]1([NH2])([O]C(=O)CCC(=O)NC2CCCC2)([O]C(=O)CCC(=O)NC2CCCC2)[O]C(=O)C2(CCC2)C(=O)[O]1 [Compound 2, (OC-6-33)-diammine(cyclobutane-1,1-dicarboxylato)bis((4-cyclopentylamino)-4-oxobutanoato)platinum(IV)] | 10200 ± 40 | 2.99 ± 0.06 | 0.77 ± 0.06 | > 50000 | > 50000 | ~ 1.5 % Pt | ~ 0.15 μg/ml | 15000 ± 5000 | > 500000 | > 500000 | Platinum accumulation in all organ samples [6]: less than 0.5 μg/g; Free intact platinum(IV) complex in serum [8]: ~ 5%; In vivo anticancer activity (tumor volume), intraperitoneal application (CT-26 cells): inactive; Platinum in liver, kidney and serum after i.p. versus oral administration ([7]; 10 mg/kg i.p. vs 40 mg/kg p.o., multiple dose): tenfold higher; Platinum concentrations in all tissues after oral application ([7]; multiple dose p.o. 40 mg/kg, day 15): < 0.5 µg/g |
| CC(=O)[O][Pt]([NH2])([Cl])([Cl])([NH]C1CCCCC1)[O]C(C)=O [Satraplatin, (OC-6-43)-bis(acetato)amminedichlorido(cyclohexylamine)platinum(IV), reference compound] | 100 ± 10 | 1.49 ± 0.03 | 0.23 ± 0.01 | 2500 ± 200 | 2900 ± 300 | ~ 4 % Pt | – | 100 ± 20 | 1500 ± 100 | 6400 ± 400 | Fold more active than 1 in CT-26 cells [5]: ~ 2 fold; Times lower platinum concentrations in the investigated tissues than compound 1 [6]: 2-3 times; Presence of intact parent drug in serum [8]: absence of intact satraplatin; Parent drug in patients' plasma ultrafiltrate [9]: no parent drug was detected |
| N.N.O=C([O-])C1(C(=O)[O-])CCC1.[Pt+2] [carboplatin] | – | – | – | – | – | – | – | – | – | – | Injected dose recovered in urine [10]: ~90% |
